Screening results: PubChem, Johns Hopkins Ion Channel Center
Hits are enriched below; roughly 3.5% of the tested compounds scored in any of these assays.
RGS4 pot: RGS4 potentiation or activation | AID 463111 | HEK293 M3R/inducible RGS4, carbachol calcium flux Fluo4; active compounds read low | B-score at 10 µM | hit rate 0.92% among 310,000;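 active means B-score of the integrated calcium signal more than 4 SD below the library mean, with starting fluorescence not abnormally high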;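 further: negative B-score means reduced calcium response which marks RGS4 activation or potentiation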
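System – HEK293 FlpIn-TREx cells, stable M3R, doxycycline-inducible RGS4 · Reagent – ECmax carbachol challenge · Times – compound preincubation 20 min at room temperature before agonist · Technique – Fluo4 fluorescence kinetic imaging of calcium · Measure – B score of integrated Fluo4 ratio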
MrgX1 antag: blocks BAM8-22 activation of human MrgX1 receptor; Q96LB2; MRGX1-HEK293 calcium flux, Fluo-4, BAM8-22 antagonism; active compounds read low; B-score at 10 µM; hit rate 1.3% among 310,000; AID 588676;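 active means calcium-response B-score plate-corrected more than 3 library SD below zero, starting fluorescence within 5 deviations, no agonist response on first addition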;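 further: peak minus trough fluorescence over baseline after final BAM8-22 challenge near maximal dose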
Target sequence (Q96LB2 whole entry, looked up): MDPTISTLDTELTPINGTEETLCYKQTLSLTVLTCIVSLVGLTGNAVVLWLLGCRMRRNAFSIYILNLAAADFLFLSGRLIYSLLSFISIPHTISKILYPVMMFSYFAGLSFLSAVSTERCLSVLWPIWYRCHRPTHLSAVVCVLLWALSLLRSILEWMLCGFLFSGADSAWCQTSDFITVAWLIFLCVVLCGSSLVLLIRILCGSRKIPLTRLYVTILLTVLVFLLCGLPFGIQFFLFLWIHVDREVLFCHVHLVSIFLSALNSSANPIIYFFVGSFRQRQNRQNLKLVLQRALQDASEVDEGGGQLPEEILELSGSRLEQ
RGS4 inh: inhibitors of human RGS4 | HEK293 M3R/RGS4 inducible, Fluo-4 calcium flux; active compounds read high; triggered by carbachol at its EC20 | AID 463165 | P49798 | B-score at 10 µM | hit rate 0.45% among 310,000;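 active means B-score, a plate-corrected calcium signal, over three deviations above library mean, with baseline fluorescence within five deviations of library mean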;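 further: RGS4 expression induced by doxycycline in cells with stable M3 receptor; B-score is computed from the integrated fluorescence ratio over baseline after carbachol; higher B-score means a larger calcium signal and so more RGS4 inhibition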
Target sequence (P49798 whole entry, looked up): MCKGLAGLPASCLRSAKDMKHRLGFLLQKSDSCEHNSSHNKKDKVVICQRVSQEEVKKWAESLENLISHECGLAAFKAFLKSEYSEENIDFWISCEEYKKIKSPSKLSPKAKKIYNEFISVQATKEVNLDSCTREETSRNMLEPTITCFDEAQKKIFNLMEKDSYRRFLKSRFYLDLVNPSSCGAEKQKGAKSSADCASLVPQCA
MrgX1 PAM: allosterically activates human MrgX1 receptor signaling. Q96LB2. MrgX1-HEK293, Fluo-4 calcium flux, FDSS; active compounds read high. B-score at 10 µM. hit rate 0.63% among 310,000. AID 588675;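 active means plate-corrected calcium response at least 3 library SD above typical, normal starting fluorescence, not activating the receptor alone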;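 further: compound read alongside a low EC10 to EC30 dose of BAM8-22 agonist; peak minus trough fluorescence over baseline measured at the second addition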
MrgX1 ag: agonists of human MrgX1 receptor; Q96LB2; MrgX1-HEK293 cells, Fluo-4 calcium fluorescence, agonist mode; active compounds read high; B-score at 10 µM; hit rate 0.44% among 310,000; AID 588627;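 active means calcium response B-score plate-corrected fluorescence ratio at least 3 library SD, with starting fluorescence B-score inside 5 SD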
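Assay system: MrgX1-expressing HEK293 cells / Amount: fifteen thousand cells per well / Doses: test compound in the initial addition of three / Timing: cells plated overnight, dye loaded 0.5 h 37 °C, 0.5 h room temperature / Technique: kinetic calcium dye fluorescence, Fluo-4 NW / Control set: positive and negative controls per plate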
Of the large screens only hits and unclear results are named; the others gave an inactive call.

O=C(NCCCN1CCOCC1)c1cc(-c2cccc(Br)c2)nc2ccccc12	none
C/C(=N\O)C(C)(C)Nc1ccc(Br)cc1	MrgX1 ag 26.5
CCOC(=O)c1ccc(Nc2ncccc2[N+](=O)[O-])cc1	MrgX1 antag -5.8
CCCCn1c(=O)c2ccccc2n2c(=S)[nH]nc12	MrgX1 antag -5.4
CC(C)CCN1CCC(n2nccc2NC(=O)c2ccc3c(c2)OCO3)CC1	none
N#C/C(=C\c1ccc(N2CCOCC2)o1)C(=O)Nc1ccc(O)cc1	none
CC1CCCN(CCCOc2ccc(Br)cc2Cl)C1 (stereo unspecified)	none
CCN(CC(=O)Nc1ccc2c(c1)OCCO2)C(=O)CC(NC(C)=O)c1ccccc1 (stereo unspecified)	MrgX1 antag -7.4
CCCOc1ccc(/C=C2/C(=O)ON=C2C)cc1OCC	none
O=C(CNC(=O)c1ccncc1)N/N=C/c1ccc(O)cc1O	none
COc1ccc(/C=C2\SC(c3ccc(C)cc3)=NC2=O)cc1OC	none
COc1ccc(C(=O)COC(=O)CCS(=O)(=O)c2ccc(C)cc2)c(OC)c1	none
CC(C)(C)c1cc(C2=CSC3=NCCN23)cc(C(C)(C)C)c1O	RGS4 pot -8.1
Cc1ccc(CN2CCCN(C)CC2)c(C)c1	none
Cc1cccc(C)c1NC(=S)Nc1ccc(Cl)c(Cl)c1	MrgX1 ag 31.9
CC1CCCC(C)N1C(=O)COC(=O)C1CCN(S(=O)(=O)c2ccc3c(c2)OCCO3)CC1 (stereo unspecified)	none
Cc1cc(C2=NNC(=NC3CC3)SC2)c(C)n1Cc1ccco1	none (no result: RGS4 pot, RGS4 inh)
OC(CC#CCN1CCCCC1)(c1ccccc1)c1ccccc1	RGS4 pot -7.53
CCCCNc1c(-c2ccc(-c3ccc(C(C)=O)cc3)c(OC)c2)nc2cnccn12	RGS4 pot -11
Cc1cc(Br)ccc1NC(=S)N1CCOCC1	none
Cc1ccc(N2C(=O)N3[C@H]4c5ccccc5OC[C@@H]4[C@@H](c4ccccc4)[C@@]3(C)C2=O)cc1	none
COc1ccccc1CCCNC(=O)C1CCC(=O)N(CCc2ccc(Cl)cc2)C1 (stereo unspecified)	none
COc1ccc(CN(N=O)C2CC(=O)N(c3ccc(OC)cc3)C2=O)cc1 (stereo unspecified)	RGS4 pot -10
CC(C)CN(CC(C)C)S(=O)(=O)N1CCC(C(=O)NCCc2ccc(Cl)cc2)CC1	MrgX1 antag -7.56
O=C(CCCCCNc1nc(=S)[nH]c2ccccc12)NCCc1ccc(Cl)cc1	MrgX1 PAM 9.7
COCCNC(=O)C(=O)N/N=C(\C)CC(=O)Nc1ccc(Cl)cc1Cl	MrgX1 antag -6.41
COC(=O)c1cccc(Cn2nc(C)c([N+](=O)[O-])c2C)c1	MrgX1 antag -6.62
COC(=O)c1cccc(NC(=O)CC2C(=O)NCCN2C(=O)c2ccc(F)cc2F)c1 (stereo unspecified)	none
Nc1nc(-c2ccccc2)cc(C(F)(F)F)n1	none
COc1ccc(CC(=O)NC(C)(C)C)cc1S(=O)(=O)N1CCOCC1	none
CSc1nnc(NC(=O)c2ccc(S(=O)(=O)N3CCOCC3)cc2)s1	none
CCc1ccc(Nc2n[n+](-c3ccccc3)c(-c3ccc(N(CC)CC)cc3)s2)cc1	MrgX1 ag 45
O=C(Oc1ccc2ccc(O)cc2c1)c1ccccc1Cl	none
Nc1ccc(N=Nc2ccccc2)c2cccnc12	RGS4 inh 5
Cc1cccc(N(C(=O)CNC(=O)c2cccs2)C(C(=O)NC2CCCC2)c2ccncc2)c1 (stereo unspecified)	none
COc1ccc2c(c1)C(=O)N(c1ccc(C)cc1)C(=O)C2	MrgX1 antag -4.81
Cc1c(/C=N/NC(=O)c2ccc(O)cc2)c2ccccn2c1C(=O)c1ccc(F)cc1	none
COc1cccc(CNC(=O)CCC2CCCN(C(=O)c3ccc(C)nc3)C2)c1 (stereo unspecified)	none
Cc1cc(NC(=O)CSCC(=O)OC(C)C(=O)N(C)Cc2ccccc2)no1 (stereo unspecified)	MrgX1 antag -7.4
O=[N+]([O-])c1ccc2nc(NS(=O)(=O)c3ccc(Cl)cc3)sc2c1	MrgX1 PAM 11
C=CCn1c(Sc2ncc([N+](=O)[O-])s2)n[nH]c1=O	RGS4 pot -8, MrgX1 antag -9.2
Cc1cc(Br)cc(Cl)c1OC(=O)c1ccncc1	none
O=C(N/N=C/c1c(O)ccc2ccccc12)c1cccnc1	MrgX1 antag -7.6
COc1ccc2oc(=O)c(C(=O)C[n+]3cccc(C)c3)cc2c1	RGS4 pot -10.4
Cc1ccc(N2C(=O)N(CC(=O)Nc3c(C)cc(C)cc3Cl)C(=O)C2C)cc1 (stereo unspecified)	none
O=C(O)/C=C/C(=O)NCc1ccccc1	none
COC(=O)c1ccccc1NC(=O)CN1CCN(C23CC4CC(CC(C4)C2)C3)CC1	RGS4 pot -8
Cc1nn(-c2ccccc2)c(C)c1NC(=O)COC(=O)c1ccc(Cl)c(N)c1	RGS4 pot -7.02
Cc1ccccc1OCc1nc2ccccc2c(=O)n1/N=C/c1c[nH]c2ccccc12	none
CN(C)c1ccc(N=C/C=C2\N(C)c3ccccc3C2(C)C)cc1	MrgX1 PAM 7.2
Cc1ccc2cc(CN(CCc3ccccc3)C(=S)NCCCN(C)C)c(=O)[nH]c2c1	MrgX1 PAM 6.6
Clc1ccc(CSc2snnc2-c2ccccc2)cc1	RGS4 pot -7.25
COC(=O)N/N=C/c1c(C)c(C(=O)c2ccc(F)cc2)n2ccccc12	none
N#CC1=C2N=C(N)c3c(sc4c3CCCCC4)N2C2=C(C(=O)CCC2)C1c1ccccc1 (stereo unspecified)	none
O=C(c1ccc(F)cc1Cl)N1CCN(S(=O)(=O)c2cccs2)CC1	none
Cn1cnc([N+](=O)[O-])c1Sc1ncccc1N	MrgX1 antag -7.15
CCOc1cc(CNC2CCCC2)c(Cl)cc1OCC(=O)Nc1ccccc1	RGS4 pot -7.2
Cc1cc(C(=O)NNc2ccccc2F)no1	RGS4 pot -7.7
C/C=C/C=C/C(=O)OC(C)C(=O)Nc1cc([N+](=O)[O-])ccc1OC (stereo unspecified)	MrgX1 PAM 7.6
COc1ccc(-c2nn(-c3ccccc3)cc2/C=N/O)cc1	none
CC(C)c1ccc(C(=O)N/N=C/c2cccc(Cl)c2Cl)cc1	MrgX1 PAM 6.5
ON=C1c2cc(OCCN3CCCCC3)ccc2-c2ccc(OCCN3CCCCC3)cc21	none
O=C(CSCc1cccc(Br)c1)N/N=C/c1ccc2c(c1)OCO2	MrgX1 antag -5.4
CCOc1cc(/C=C2/C(=O)ON=C2C)cc(Br)c1O	MrgX1 ag 57.6
CCOCCn1ccc2c(OCC(=O)NCc3ccccc3)cccc2c1=O	none
